Experimental data: ChEMBL document CHEMBL4665734, “Optimization of globomycin analogs as novel gram-negative antibiotics” (Bioorg Med Chem Lett, 2020)
In brackets after ≈: the same amount, converted by molar mass. Starred links: 1 amine or outer side, 2 acyl side, 3 side chain; linkers in the order of their positions; H or OH if unused. Non-standard residues stand in square brackets, D forms with d. Residues, ends and D or L forms follow the SMILES beside them. *: point of attachment. X1 = CCCCCC[C@@H](OC[C@@H](C)N[*:1])[C@@H](C)C(=O)[*:2]; X16 = CCCC[C@@H](C(=O)[*:2])N(CCCC)CCN[*:1]; Gly(cHept) = N[C@H](C(=O)O)C1CCCCCC1; aThr = C[C@H](O)[C@H](N)C(=O)O; NMeL = CN[C@@H](CC(C)C)C(=O)O; Chg = N[C@H](C(=O)O)C1CCCCC1; NMeNva = CCC[C@H](NC)C(=O)O; Dap = NC[C@H](N)C(=O)O; NH(CH2)3NH2 = NCCCN*; X11 = NCCCC*

Tests used:
Escherichia coli CFT073 = assay: Inhibition of LspA in wild type Escherichia coli CFT073 assessed as inhibition of bacterial growth
Summary of the method: (§1)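 Read-out is the minimum inhibitory concentration, reported in µM.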

Escherichia coli = assay: Inhibition of LspA in Escherichia coli CFT073imp4213 harboring outer membrane-permeable mutant assessed as inhibition of bacterial growth; summary of the method: as §1
[1] = Growth inhibition of Staphylococcus aureus USA300
[2] = Lipophilicity, logD of the compound at pH 7.4; settings: buffer

CCCCCC[C@H]1OC(=O)CNC(=O)[C@H]([C@H](C)O)NC(=O)[C@H](CN)NC(=O)[C@H](C2CCCCC2)NC(=O)[C@H](CCC)N(C)C(=O)[C@@H]1C
MIC (Escherichia coli CFT073): 3.5 µM (≈ 2.33 µg/mL)
MIC (Escherichia coli): 0.049 µM (≈ 0.0327 µg/mL)
MIC [1]: > 100 µM

CCCCCC[C@H]1OC[C@@H](C)NC(=O)[C@H](COCCCCN)NC(=O)[C@H](CN)NC(=O)[C@H](C2CCCCC2)NC(=O)[C@H](CC(C)C)N(C)C(=O)[C@@H]1C (cyclo([Chg][Dap]S(X11)[X1][NMeL]))
MIC (Escherichia coli CFT073): 7 µM (≈ 5.17 µg/mL)
logD ([2]; pH 7.4, logD): 1.7
MIC (Escherichia coli): 0.18 µM (≈ 0.133 µg/mL)
MIC [1]: 56 µM (≈ 41.3 µg/mL)

CCCCCC[C@H]1OC(=O)CNC(=O)[C@H]([C@H](C)O)NC(=O)[C@H](CN)NC(=O)[C@H](C2CCCCC2)NC(=O)[C@H](CC(C)C)N(C)C(=O)[C@@H]1C
MIC (Escherichia coli CFT073): 3.1 µM (≈ 2.11 µg/mL)
MIC (Escherichia coli): 0.059 µM (≈ 0.0402 µg/mL)
MIC [1]: > 100 µM

CCCCCC[C@H]1OC[C@@H](C)NC(=O)[C@H](CC(=O)NCCCN)NC(=O)[C@H](CN)NC(=O)[C@H](C2CCCCCC2)NC(=O)[C@H](CCC)N(C)C(=O)[C@@H]1C (cyclo(D(NH(CH2)3NH2)[X1][NMeNva][Gly(cHept)][Dap]))
MIC (Escherichia coli CFT073): 18 µM (≈ 13.5 µg/mL)
logD ([2]; pH 7.4, logD): 1.3
MIC (Escherichia coli): 0.39 µM (≈ 0.293 µg/mL)
MIC [1]: 100 µM (≈ 75.1 µg/mL)

COC(C)(C)CCCCCC[C@H]1OC(=O)CNC(=O)[C@H]([C@H](C)O)NC(=O)[C@H](CN)NC(=O)[C@H](C2CCCCC2)NC(=O)[C@H](CC(C)C)N(C)C(=O)[C@@H]1C
MIC (Escherichia coli CFT073): 2.2 µM (≈ 1.66 µg/mL)
logD ([2]; pH 7.4, logD): 2.8
MIC (Escherichia coli): 0.048 µM (≈ 0.0361 µg/mL)
MIC [1]: > 100 µM

CCC[C@H]1C(=O)N[C@@H](C2CCCCCC2)C(=O)N[C@@H](CN)C(=O)N[C@@H]([C@H](C)O)C(=O)NCC(=O)O[C@H](CC2CC3CCC2C3)[C@@H](C)C(=O)N1C (stereo in doubt; 26)
logD ([2]; pH 7.4, logD): 2.8
MIC [1]: 100 µM (≈ 70.5 µg/mL)

CCCCCC[C@H]1OC(=O)CNC(=O)[C@H]([C@H](C)O)NC(=O)[C@H](CN)NC(=O)[C@H]([C@@H](C)OC)NC(=O)[C@H](CC(C)C)N(C)C(=O)[C@@H]1C
MIC (Escherichia coli CFT073): > 100 µM
MIC (Escherichia coli): 7.7 µM (≈ 5.06 µg/mL)
MIC [1]: > 100 µM

CCCCCC[C@H]1OC(=O)CNC(=O)[C@H]([C@H](C)O)NC(=O)[C@H](CN)NC(=O)[C@H](CCC(N)=O)NC(=O)[C@H](CC(C)C)N(C)C(=O)[C@@H]1C
MIC (Escherichia coli CFT073): > 100 µM
MIC (Escherichia coli): > 100 µM
MIC [1]: > 100 µM

CCCCCC[C@H]1OC(=O)CNC(=O)[C@H]([C@H](C)O)NC(=O)[C@H](CN)NC(=O)[C@H](c2ccccc2)NC(=O)[C@H](CC(C)C)N(C)C(=O)[C@@H]1C
MIC (Escherichia coli CFT073): 71 µM (≈ 47.9 µg/mL)
MIC (Escherichia coli): 1.6 µM (≈ 1.08 µg/mL)
MIC [1]: > 100 µM

CCCCCCCCCC[C@H]1OC(=O)CNC(=O)[C@H]([C@H](C)O)NC(=O)[C@H](CO)NC(=O)[C@H]([C@H](C)CC)NC(=O)[C@H](CC(C)C)N(C)C(=O)[C@@H]1C
MIC (Escherichia coli CFT073): 5.4 µM (≈ 3.84 µg/mL)
MIC (Escherichia coli): 0.016 µM (≈ 0.0114 µg/mL)
MIC [1]: 25 µM (≈ 17.8 µg/mL)

CCC[C@H]1C(=O)N[C@@H](C2CCCCCC2)C(=O)N[C@@H](CN)C(=O)N[C@@H]([C@H](C)O)C(=O)NCC(=O)O[C@H](CC2CC3CCC2C3)[C@@H](C)C(=O)N1C (stereo in doubt; 27) [listing 1 of 2 here]
logD ([2]; pH 7.4): 2.9

CCCCCCCCCC[C@H]1OC(=O)CNC(=O)[C@H]([C@H](C)O)NC(=O)[C@H](CCN)NC(=O)[C@H]([C@@H](C)CC)NC(=O)[C@H](CC(C)C)N(C)C(=O)[C@@H]1C
MIC (Escherichia coli CFT073): 25 µM (≈ 18.1 µg/mL)
MIC (Escherichia coli): 0.39 µM (≈ 0.283 µg/mL)
MIC [1]: 13 µM (≈ 9.42 µg/mL)

CCCCCC[C@H]1OC(=O)CNC(=O)[C@H]([C@H](C)O)NC(=O)[C@H](CN)NC(=O)[C@H](CC(C)C)NC(=O)[C@H](CC(C)C)N(C)C(=O)[C@@H]1C
MIC (Escherichia coli CFT073): 25 µM (≈ 16.4 µg/mL)
MIC (Escherichia coli): 0.4 µM (≈ 0.262 µg/mL)
MIC [1]: > 100 µM

CCCCCCCCCC[C@H]1OC(=O)CNC(=O)[C@H]([C@H](C)O)NC(=O)[C@H](CN)NC(=O)[C@H]([C@@H](C)CC)NC(=O)[C@H](CC(C)C)N(C)C(=O)[C@@H]1C
MIC (Escherichia coli CFT073): 2.2 µM (≈ 1.56 µg/mL)
MIC (Escherichia coli): 0.03 µM (≈ 0.0213 µg/mL)
MIC [1]: 13 µM (≈ 9.24 µg/mL)

CCCCCC[C@H]1OC(=O)CNC(=O)[C@H]([C@H](C)O)NC(=O)[C@H](CN)NC(=O)[C@H]([C@@H](C)O)NC(=O)[C@H](CC(C)C)N(C)C(=O)[C@@H]1C
MIC (Escherichia coli CFT073): > 100 µM
MIC (Escherichia coli): 50 µM (≈ 32.1 µg/mL)
MIC [1]: > 100 µM

CCCC[C@H]1C(=O)N(C)[C@@H](CC(C)C)C(=O)N[C@@H](C2CCCCC2)C(=O)N[C@@H](CN)C(=O)N[C@@H]([C@H](C)O)C(=O)NCCN1CCCC (cyclo([Chg][Dap][aThr][X16][NMeL]))
MIC (Escherichia coli CFT073): 6.3 µM (≈ 4.2 µg/mL)
MIC (Escherichia coli): 0.1 µM (≈ 0.0666 µg/mL)
MIC [1]: 100 µM (≈ 66.6 µg/mL)

CCC[C@H]1C(=O)N[C@@H](C2CCCCCC2)C(=O)N[C@@H](CN)C(=O)N[C@@H]([C@H](C)O)C(=O)NCC(=O)O[C@H](CC2CC3CCC2C3)[C@@H](C)C(=O)N1C (stereo in doubt; 27) [listing 2 of 2 here]
MIC (Escherichia coli CFT073): 0.78 µM (≈ 0.55 µg/mL)
MIC (Escherichia coli): 0.009 µM (≈ 0.00634 µg/mL)

CCCCCCCCCC[C@H]1OC(=O)CNC(=O)[C@H]([C@H](C)O)NC(=O)[C@H](CNC(=N)N)NC(=O)[C@H]([C@@H](C)CC)NC(=O)[C@H](CC(C)C)N(C)C(=O)[C@@H]1C
MIC (Escherichia coli CFT073): 50 µM (≈ 37.6 µg/mL)
MIC (Escherichia coli): 1.6 µM (≈ 1.2 µg/mL)
MIC [1]: 13 µM (≈ 9.79 µg/mL)
